Measured values from ChEMBL document CHEMBL1909504, “New series of isoniazid hydrazones linked with electron-withdrawing substituents” (Eur J Med Chem, 2011).
In brackets after ≈: the same amount, converted by molar mass.

Experiments:
[1] = test system: Mycobacterium tuberculosis; experiment: Antimycobacterial activity against Mycobacterium tuberculosis CNTC My 331/88 ATCC 27294 after 14 days; type: functional; settings: CNTC My 331/88 ATCC 27294, 336 h
Method in brief: (§1)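 Sula semi-synthetic medium at 37 °C. Compounds were dissolved in DMSO (max. 5% DMSO in water) and added to the medium at 1000, 500, 250, 125, 62, 31, 16, 8, 4, 2 and 1 μmol L⁻¹. MIC was read after 7, 14 and 21 days of incubation at 37 °C. Strains came from the Czech National Collection of Type Cultures.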

[2] = test system: Mycobacterium tuberculosis; experiment: Antimycobacterial activity against Mycobacterium tuberculosis CNTC My 331/88 ATCC 27294 after 21 days; type: functional; settings: CNTC My 331/88 ATCC 27294, 504 h; method in brief: as §1
[3] = test system: Mycobacterium avium; experiment: Antimycobacterial activity against Mycobacterium avium CNTC My 330/88 after 14 days; type: functional; settings: CNTC My 330/88, 336 h; method in brief: as §1
[4] = test system: Mycobacterium avium; experiment: Antimycobacterial activity against Mycobacterium avium CNTC My 330/88 after 21 days; type: functional; settings: CNTC My 330/88, 504 h; method in brief: as §1
[5] = test system: Mycobacterium kansasii; experiment: Antimycobacterial activity against Mycobacterium kansasii CNTC My 335/80 after 7 days; type: functional; settings: 168 h
Method in brief: (§2)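 MIC in Sula semi-synthetic medium at 37 °C. M. kansasii 6509/96 is a clinical isolate; M. kansasii CNTC My 235/80 comes from the Czech national collection. Compounds were dissolved in DMSO (max. 5% DMSO in water) and tested at 1000, 500, 250, 125, 62, 31, 16, 8, 4, 2 and 1 μmol L⁻¹. MIC was read after 7, 14 and 21 days.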

[6] = test system: Mycobacterium kansasii; experiment: Antimycobacterial activity against Mycobacterium kansasii CNTC My 335/80 after 14 days; type: functional; settings: 336 h; method in brief: as §2
[7] = test system: Mycobacterium kansasii; experiment: Antimycobacterial activity against Mycobacterium kansasii CNTC My 335/80 after 21 days; type: functional; settings: 504 h; method in brief: as §2
[8] = test system: Mycobacterium kansasii; experiment: Antimycobacterial activity against Mycobacterium kansasii 6509/96 isolate after 7 days; type: functional; settings: 6509/96, 168 h; method in brief: as §2
[9] = test system: Mycobacterium kansasii; experiment: Antimycobacterial activity against Mycobacterium kansasii 6509/96 isolate after 14 days; type: functional; settings: 6509/96, 336 h; method in brief: as §2
[10] = test system: Mycobacterium kansasii; experiment: Antimycobacterial activity against Mycobacterium kansasii 6509/96 isolate after 21 days; type: functional; settings: 6509/96, 504 h; method in brief: as §2
[11] = test system: HepG2; experiment: Cytotoxicity against human HepG2 cells by MTT assay; type: cell-based
Method in brief: (§3)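 MTT viability assay in RPMI-1640 without phenol red with 10% FCS and 2 mM L-glutamine, at 37 °C and 5% CO₂. HepG2 seeded at 5×10³ cells/well; fresh human PBMC at 2.0×10⁵ cells/well. After 24 h, cells were exposed overnight in serum-free medium, then given MTT (2 mg mL⁻¹) for 4 h. Formazan dissolved in DMSO, OD540 minus OD620, compared with untreated controls. IC50 taken from dose-response curves; two independent experiments, 4–8 parallels.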

[12] = test system: PBMC; experiment: Cytotoxicity against human PBMC by MTT assay; type: cell-based; method in brief: as §3
[13] = Selectivity index, ratio of IC50 for human HepG2 cells to MIC for Mycobacterium tuberculosis CNTC My 331/88 ATCC 27294; type: functional
Method in brief: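 HepG2 human hepatoma cells in RPMI-1640 without phenol red with 10% FCS, 2 mM L-glutamine and gentamycin, at 37 °C and 5% CO₂. Seeded at 5×10³ cells/well and grown 24 h, then treated overnight in serum-free medium. Read-out was MTT (4 h), formazan dissolved in DMSO, OD540 minus OD620. IC50 was taken from dose-response curves, two experiments with 4–8 parallels. MIC was measured in Sula medium.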

SMILES | MIC [1] | MIC [2] | MIC [3] | MIC [4] | MIC [5] | MIC [6] | MIC [7] | MIC [8] | MIC [9] | MIC [10] | IC50 [11] | IC50 [12] | Ratio [13]
O=C(N/N=C/Nc1ccc(F)cc1)c1ccncc1 | 1 µM (≈ 0.258 µg/mL) | 2 µM (≈ 0.517 µg/mL) | 250 µM (≈ 64.6 µg/mL) | 500 µM (≈ 129 µg/mL) | 250 µM (≈ 64.6 µg/mL) | 1000 µM (≈ 258 µg/mL) | > 1000 µM | 8 µM (≈ 2.07 µg/mL) | 8 µM (≈ 2.07 µg/mL) | 8 µM (≈ 2.07 µg/mL) |  |  | 
O=C(N/N=C/Nc1cc(Cl)ccc1O)c1ccncc1 | 2 µM (≈ 0.581 µg/mL) | 2 µM (≈ 0.581 µg/mL) | 500 µM (≈ 145 µg/mL) | 500 µM (≈ 145 µg/mL) | 125 µM (≈ 36.3 µg/mL) | 250 µM (≈ 72.7 µg/mL) | 250 µM (≈ 72.7 µg/mL) | 8 µM (≈ 2.33 µg/mL) | 16 µM (≈ 4.65 µg/mL) | 32 µM (≈ 9.3 µg/mL) | 21.8 µM | 75 µM | 10.9
O=C(N/N=C/Nc1cccc(Br)c1)c1ccncc1 | 1 µM (≈ 0.319 µg/mL) | 1 µM (≈ 0.319 µg/mL) | 250 µM (≈ 79.8 µg/mL) | 500 µM (≈ 160 µg/mL) | 250 µM (≈ 79.8 µg/mL) | 1000 µM (≈ 319 µg/mL) | 1000 µM (≈ 319 µg/mL) | 8 µM (≈ 2.55 µg/mL) | 8 µM (≈ 2.55 µg/mL) | 16 µM (≈ 5.11 µg/mL) |  |  | 
O=C(N/N=C/Nc1cccc([N+](=O)[O-])c1)c1ccncc1 | 2 µM (≈ 0.571 µg/mL) | 2 µM (≈ 0.571 µg/mL) | 250 µM (≈ 71.3 µg/mL) | 500 µM (≈ 143 µg/mL) | 125 µM (≈ 35.7 µg/mL) | 250 µM (≈ 71.3 µg/mL) | 500 µM (≈ 143 µg/mL) | 8 µM (≈ 2.28 µg/mL) | 16 µM (≈ 4.56 µg/mL) | 16 µM (≈ 4.56 µg/mL) |  |  | 
O=C(N/N=C/Nc1ccc(C(F)(F)F)cc1)c1ccncc1 | 2 µM (≈ 0.617 µg/mL) | 2 µM (≈ 0.617 µg/mL) | 500 µM (≈ 154 µg/mL) | 1000 µM (≈ 308 µg/mL) | 250 µM (≈ 77.1 µg/mL) | 500 µM (≈ 154 µg/mL) | 1000 µM (≈ 308 µg/mL) | 32 µM (≈ 9.86 µg/mL) | 32 µM (≈ 9.86 µg/mL) | 32 µM (≈ 9.86 µg/mL) |  |  | 
O=C(N/N=C/Nc1ccc(F)c(Cl)c1)c1ccncc1 | 1 µM (≈ 0.293 µg/mL) | 2 µM (≈ 0.585 µg/mL) | 250 µM (≈ 73.2 µg/mL) | 500 µM (≈ 146 µg/mL) | 250 µM (≈ 73.2 µg/mL) | 1000 µM (≈ 293 µg/mL) | > 1000 µM | 16 µM (≈ 4.68 µg/mL) | 16 µM (≈ 4.68 µg/mL) | 32 µM (≈ 9.37 µg/mL) |  |  | 
O=C(N/N=C/Nc1ccc(O)cc1)c1ccncc1 | 4 µM (≈ 1.03 µg/mL) | 8 µM (≈ 2.05 µg/mL) | 500 µM (≈ 128 µg/mL) | 500 µM (≈ 128 µg/mL) | 250 µM (≈ 64.1 µg/mL) | 500 µM (≈ 128 µg/mL) | 500 µM (≈ 128 µg/mL) | 32 µM (≈ 8.2 µg/mL) | 62.5 µM (≈ 16 µg/mL) | 62.5 µM (≈ 16 µg/mL) |  |  | 
O=C(N/N=C/Nc1ccc(F)c(F)c1)c1ccncc1 | 2 µM (≈ 0.552 µg/mL) | 2 µM (≈ 0.552 µg/mL) | 250 µM (≈ 69.1 µg/mL) | 250 µM (≈ 69.1 µg/mL) | 250 µM (≈ 69.1 µg/mL) | 500 µM (≈ 138 µg/mL) | 1000 µM (≈ 276 µg/mL) | 8 µM (≈ 2.21 µg/mL) | 16 µM (≈ 4.42 µg/mL) | 32 µM (≈ 8.84 µg/mL) |  |  | 
O=C(N/N=C/Nc1cccc(C(F)(F)F)c1)c1ccncc1 | 1 µM (≈ 0.308 µg/mL) | 1 µM (≈ 0.308 µg/mL) | 500 µM (≈ 154 µg/mL) | 1000 µM (≈ 308 µg/mL) | 125 µM (≈ 38.5 µg/mL) | 250 µM (≈ 77.1 µg/mL) | 1000 µM (≈ 308 µg/mL) | 16 µM (≈ 4.93 µg/mL) | 16 µM (≈ 4.93 µg/mL) | 32 µM (≈ 9.86 µg/mL) |  |  | 
O=C(N/N=C/Nc1ccc(Cl)cc1O)c1ccncc1 | 2 µM (≈ 0.581 µg/mL) | 4 µM (≈ 1.16 µg/mL) | 250 µM (≈ 72.7 µg/mL) | 500 µM (≈ 145 µg/mL) | 250 µM (≈ 72.7 µg/mL) | 500 µM (≈ 145 µg/mL) | 500 µM (≈ 145 µg/mL) | 16 µM (≈ 4.65 µg/mL) | 16 µM (≈ 4.65 µg/mL) | 32 µM (≈ 9.3 µg/mL) |  |  | 
